Sampled rows, rich in hits. Any-hit rate of the full collection: about 3.3%.
Xi reactivation: reactivates the inactive X chromosome in mouse fibroblasts. 360,000 tested, 0.055% active. activation, % at 7.58 µM. XiGFP mouse fibroblasts, % GFP-positive cells imaging, 3 d; cells co-treated with 5-aza-dC sensitizer; scaled so ellipticine positive control = 100%;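 active = mean normalized replicate activation at least 10% and every replicate at or above 10%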;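 also: 0% = median of on-plate neutral control wells and 100% = ellipticine 6 µM median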
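Material: SV40-immortalized XiGFP fibroblast cells, line 68-5-11 | Buffer or medium: DMEM containing 5-aza-dC | Dosing: One concentration, pinned | Times: 3 d treatment, 15 min room-temperature fixation | Controls: Ellipticine 6 µM positive control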
E-selectin induc: E-selectin induction on HUVECs. HUVEC E-selectin immunofluorescence imaging; normalized: neutral wells 0, TNF-alpha wells 100. activation, % at 7.58 µM. 260,000 tested, 0.37% active. AID 686992;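 active = mean E-selectin-positive cell signal at least 10% of the positive control, reached in at least 60% of replicates, without over 20% cell loss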
Target sequence (P16581 whole entry, looked up): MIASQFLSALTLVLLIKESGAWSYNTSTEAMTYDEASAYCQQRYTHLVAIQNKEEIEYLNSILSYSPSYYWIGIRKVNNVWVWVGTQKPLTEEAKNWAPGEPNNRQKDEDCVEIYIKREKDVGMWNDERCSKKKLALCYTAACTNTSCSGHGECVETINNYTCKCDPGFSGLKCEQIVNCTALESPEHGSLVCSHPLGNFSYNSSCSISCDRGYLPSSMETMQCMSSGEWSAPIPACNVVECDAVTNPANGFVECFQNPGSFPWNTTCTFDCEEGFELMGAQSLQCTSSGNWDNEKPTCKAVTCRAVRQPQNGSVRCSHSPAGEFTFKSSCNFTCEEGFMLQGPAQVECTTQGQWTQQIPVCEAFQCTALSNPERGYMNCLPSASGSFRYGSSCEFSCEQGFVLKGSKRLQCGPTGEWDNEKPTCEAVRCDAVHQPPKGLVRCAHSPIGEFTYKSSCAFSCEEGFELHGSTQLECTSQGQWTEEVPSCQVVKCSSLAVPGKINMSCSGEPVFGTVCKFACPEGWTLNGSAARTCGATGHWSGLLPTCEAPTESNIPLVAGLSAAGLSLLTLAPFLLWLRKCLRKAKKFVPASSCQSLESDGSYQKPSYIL
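material = human umbilical vein endothelial cells (HUVEC), E-selectin induction | quantity = 3,000 cells/well | medium = EGM-2 growth medium on 0.1% gelatin-coated wells | technique = immunofluorescence imaging | read-out basis = % PE-positive cells | control set = TNF-alpha positive control, DMSO neutral control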
DENV2 CPE rescue: protects cells from dengue virus 2 cytopathic effect; 350,000 tested, 1.7% active; CPE inhibition, % at 9.99 µM; DENV2-infected cells, cytopathic effect rescue, plate reader; in the data active = CPE inhibition above about 20%, passing the limit was not always enough; tested in BHK-21 cells;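 also: 0% = median of neutral control wells and 100% = median of positive control wells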
FGF22 binding: FGF22 (human) thermal shift binding | Q9HCT0 | recombinant FGF22 thermal shift, SYPRO orange fluorescence; percent of sucrose octasulfate shift, DMSO zero | activity (Tm shift, normalised), % at 9.99 µM | 340,000 tested, 1.5% active | AID 651658;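 active = mean Tm shift, scaled 0 neutral to 100 positive control, at about 1.3% or above, every replicate too, limit read from the data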
PglD inh: PglD (C. jejuni) enzyme inhibition; purified PglD enzyme, DTNB colorimetric CoA detection; inhibition, % at 12.5 µM; 360,000 tested, 0.098% active; AID 602405; in the data active = inhibition above about 16%, passing the limit was not always enough
C2C12 statin: protects C2C12 myotubes from simvastatin toxicity; ATP luminescence, 48 h; scaled: DMSO 0, geranylgeraniol control 100; rescue of ATP level, % at 7.49 µM; 330,000 tested, 0.78% active;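 active = mean ATP rescue above about 67%, or every replicate alone reaching that limit, limit read from the data, passing the limit was not always enough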;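 also: myotubes were challenged with 10 µM simvastatin during compound exposure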
An asterisk follows results filed as active; u = inconclusive; x = no result shown.

SMILES | Xi reactivation | E-selectin induc | DENV2 CPE rescue | FGF22 binding | PglD inh | C2C12 statin
Cc1noc(C)c1NC(=O)Nc1ccc2c(c1)C(=O)N([C@@H](C)CO)C[C@H](C)[C@H](CN(C)C(=O)NC1CCCCC1)OCCCC[C@@H](C)O2 | -0.3 | 0.5 | 28.8* | -0.3 | 4.3 | x
O=C(C[C@@H]1CC[C@H]2[C@@H](COC[C@H](O)CN2S(=O)(=O)c2ccc(F)cc2)O1)NCC1CCCCC1 | 0.2 | -0.1 | 6.5 | -0.1 | 2.8 | 7.5
OCCCc1cn(CC2CCCCC2)nn1 | 0.1 | 0.2 | 47.8* | 0.1 | 11.9 | 9.1
O=C1NC(=O)/C(=C\c2ccc(Oc3ccc([N+](=O)[O-])cn3)cc2)S1 | 0.0 | x | x | x | x | x
OCC[C@@H]1C[C@H](O)[C@@H](O)[C@]2(Cc3ccccc3O2)O1 | x | x | x | x | 6.1 | -1.6
COc1ccc2c3c([nH]c2c1)[C@H](CO)N(S(=O)(=O)c1cn(C)cn1)CC31CCN(CC2CCCC2)CC1 | 0.1 | 0.3 | -7.1 | -0.3 | x | x
CCCN(C)C[C@@H]1OCCCC[C@H](C)Oc2ccc(N(C)C)cc2C(=O)N([C@H](C)CO)C[C@@H]1C | 0.0 | -0.2 | 68.9* | -0.6 | 1.4 | 39.5
C[C@@H]1CN([C@H](C)CO)C(=O)Cc2cc(NC(=O)CCCCCC(=O)Nc3ccccc3N)ccc2O[C@@H]1CN(C)Cc1ccccc1 | 3.9 | 0.6 | -7.6 | -0.4 | 2.6 | u
Cc1cccc(NC(=O)NCc2ccc3c(c2)cc(C)n3C)c1 | 0.0 | 55.8* | 9.3 | -0.1 | 1.9 | 6.0
Cc1noc(C)c1NC(=O)Nc1ccc2c(c1)CC(=O)N([C@@H](C)CO)C[C@@H](C)[C@H](CN(C)S(C)(=O)=O)O2 | -0.1 | -8.5 | -0.8 | x | x | x
Cc1noc(C)c1NC(=O)Nc1ccc2c(c1)C(=O)N([C@H](C)CO)C[C@@H](C)[C@@H](CN(C)Cc1ccc(C(F)(F)F)cc1)OCCCC[C@H](C)O2 | -0.1 | 0.0 | -11.3 | -0.5 | -1.4 | x
COc1ccc(/C=C/C(=O)O)cc1S(=O)(=O)N1CCCc2ccccc21 | 0.0 | x | -3.5 | 0.0 | 2.3 | -4.0
O=c1cc(-c2ccco2)oc2ccc(Cl)cc12 | x | x | x | x | 11.5 | 73.2*
C[C@@H]1CN([C@H](C)CO)C(=O)Cc2cc(NC(=O)Cc3cn(C)c4ccccc34)ccc2O[C@H]1CN(C)Cc1ccc2c(c1)OCO2 | -0.9 | x | 51.2* | -0.4 | 1.5 | 78.8*
c1ccc2c(c1)CCCN2c1nc(N2CCOCC2)nc(N2CCOCC2)n1 | 0.2 | 0.3 | -4.3 | 0.1 | -2.4 | -7.8
CCCNC(=O)N(C)C[C@@H]1Oc2cc(C#C[C@H](C)O)ccc2S(=O)(=O)N([C@@H](C)CO)C[C@@H]1C | 0.0 | -0.2 | -3.5 | 0.1 | 2.8 | -4.2
CN(C)N1C(N)=C(C#N)C(c2ccccc2)C2=C1CCCC2=O (stereo not given) | 0.0 | x | 5.4 | 43.4* | x | x
O=C(Nc1ccccc1N1CCCCC1)C1=COCCO1 | 0.0 | 34.5* | u | 0.0 | 1.5 | -2.1
O=C(CS(=O)c1ccccc1[N+](=O)[O-])Oc1ccc(Br)cc1 (stereo not given) | 0.0 | x | -1.3 | 0.3 | x | x
C[C@H](CO)N1C[C@H](C)[C@@H](CN(C)Cc2ccncc2)OCCCC[C@H](C)Oc2ccc(NC(=O)Nc3ccc(F)cc3)cc2C1=O | -0.1 | 0.0 | -0.8 | -0.1 | -0.7 | 41.1
CC(C)NC(=O)Nc1cccc2c1O[C@H](CN(C)Cc1ccncc1)[C@@H](C)CN([C@H](C)CO)C2=O | -0.1 | 80.6* | -6.1 | -0.2 | -3.8 | -11.3
C[C@@H]1CN([C@H](C)CO)C(=O)c2cccc(NC(=O)c3ccc(-c4nccs4)cc3)c2O[C@@H]1CN(C)Cc1ccc(-c2ccccc2)cc1 | 0.0 | -0.3 | -4.0 | -0.1 | 0.5 | -27.6
CN1C(=O)c2cc(NC(=O)c3cscn3)ccc2OC[C@H]2O[C@H](CC(=O)NCC3CC3)CC[C@H]21 | 0.1 | 0.0 | -1.4 | -0.2 | 0.5 | -5.2
CCCCCC[n+]1ccccc1/C=C/c1ccc(N(C)C)cc1 | 16.3* | -0.1 | -1.4 | -0.1 | 3.7 | -50.4
CCN(CC)CCCN1C(=O)CSC1c1ccc([N+](=O)[O-])cc1 (stereo not given) | 0.0 | x | -4.9 | 43.4* | x | x
SMILES | Xi reactivation | E-selectin induc | DENV2 CPE rescue | FGF22 binding | PglD inh | C2C12 statin
O=C(Nc1ncn[nH]1)c1c(Cl)ccc(Cl)c1Cl | x | x | x | x | -4.5 | 153.4*
O=C(C1CC1)N1CCCCN2[C@@H](CO)[C@@H](c3ccc(-c4cccc(F)c4)cc3)[C@@H]2C1 | 0.2 | -0.1 | 0.6 | 0.0 | -5.3 | x
Cc1cc(OC(=O)c2ccc(S(=O)(=O)N3CCCCC3)cc2)c([N+](=O)[O-])c(=O)[nH]1 | 0.2 | x | -2.4 | -0.3 | x | x
CCN(CC)S(=O)(=O)c1ccc(NC(=O)c2ccc(N(C)S(C)(=O)=O)cc2)cc1 | x | x | x | x | -0.6 | 104.2*
O=[N+]([O-])c1ccc(Oc2ccc(/C=N/O)cc2)nc1 | -0.1 | x | -3.5 | 42.9* | x | x
O=C(Cc1ccccn1)N[C@@H]1CC[C@H](CCNC(=O)c2cc(Cl)cc(Cl)c2)O[C@H]1CO | 0.2 | -0.2 | 2.1 | -0.6 | -0.9 | 8.1
Cc1ccc(CC(=S)N2CCOCC2)cc1 | 0.3 | x | -5.5 | -0.2 | 7.1 | 124.4*
Cc1nn(-c2cc(N3CCCCCC3)ccc2[N+](=O)[O-])c(=O)c2ccccc12 | x | x | x | x | 1.8 | 109.5*
CN(C)CC(=O)N1CC[C@@H]2[C@H]1c1cc(-c3ccccc3)ccc1N(C)[C@H]2CO | 0.1 | 0.6 | -9.2 | -0.4 | 2.8 | -15.8
C[C@@H]1CCC[C@]2(O[C@@H](CCO)C[C@@H](O)[C@@H]2O)O1 | 0.4 | 0.0 | 34.5* | 0.1 | 7.6 | x
C#CNC(=O)C1(CC=C)CCNCC1 | 0.1 | 0.0 | -4.8 | 0.0 | -3.4 | 100.3*
O=C(COc1cccc(Br)c1)N/N=C/C(=O)c1ccccc1 | 0.0 | x | 4.7 | 42.9* | x | x
Cc1ccc(CCNc2ccc3ccccc3c2)cn1 | x | x | x | x | x | 93.9*
COC(=O)[C@@]12C[C@@H](CC(=O)NCc3ccc(OC)c(OC)c3)C(=O)N(Cc3ccco3)C1=CCC(C)(C)C2 | 0.2 | -0.2 | 21.9* | 0.0 | x | x
Cc1cc(C)cc(C(=O)N2CCN(Cc3ccc4c(c3)OCO4)CC2)c1 | 0.2 | x | 2.5 | -0.1 | 1.7 | 14.8
CCCNC(=O)C1(C)CCCN(Cc2ccc(C#N)cc2)C1 (stereo not given) | 0.1 | x | 48.0* | 0.1 | 1.6 | 2.8
O=C(N[C@H]1CC[C@@H](CCNC(=O)C2CCCCC2)O[C@@H]1CO)c1ccncc1 | 0.3 | 0.1 | 23.6* | 0.0 | -0.9 | -7.5
O=C(N[C@@H]1CC[C@@H](CCNS(=O)(=O)c2ccccc2)O[C@H]1CO)c1cccnc1 | 0.1 | -1.8 | 32.1* | 0.0 | 1.5 | -6.9
Cc1cc(F)ccc1S(=O)(=O)N1CCCCC1CCNC(=O)C(=O)NCc1ccccn1 (stereo not given) | 0.0 | 75.0* | -1.5 | 0.0 | x | x
O=S(=O)(NC[C@H]1CC[C@@H]2NC[C@@H]2O1)c1ccccc1F | x | x | -0.1 | x | x | x
